The list is not random: actives were taken first. Their share in the collection is about 3.5%.
MrgX1 agonist – agonists of human MrgX1 receptor, primary screen, HEK293 cells, Fluo-4 calcium flux; AID 588627, 2011; B-score at 10 µM; 0.44% of 310,000 active; Mas-related G-protein coupled receptor member X1 (Homo sapiens), Q96LB2; Fluo-4 calcium fluorescence, agonist mode; hits give high values;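 active means calcium response B-score plate-corrected fluorescence ratio at least 3 library SD, with starting fluorescence B-score inside 5 SD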
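Assay system: stable human MrgX1 HEK293 cell line. Quantity: 15,000 cells per well. Schedule: cells plated overnight, dye loaded 0.5 h 37 °C, 0.5 h room temperature. Detection: Fluo-4 NW calcium-flux fluorescence, kinetic read. Read-out basis: peak-minus-minimum fluorescence over baseline, converted to B scores. Control set: positive and negative control wells on each plate.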
RGS4 act – RGS4 potentiators or activators, primary screen, cell-based, HEK293 M3R inducible RGS4, calcium flux; 0.92% of 310,000 active; carbachol calcium flux Fluo4; hits give low values; B-score at 10 µM; AID 463111, 2010;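 active means B-score of the integrated calcium signal more than 4 SD below the library mean, with starting fluorescence not abnormally high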;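 further: negative B-score means reduced calcium response which marks RGS4 activation or potentiation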
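Assay system: HEK293 FlpIn-TREx cells, stable M3R, doxycycline-inducible RGS4 / Probe or stimulus: carbachol, ECmax concentration / Times: overnight RGS4 induction, 30 min dye load 37 °C, 20 min compound RT / Signal: kinetic calcium fluorescence imaging with Fluo4-AM dye, 2 µM / Measure: Agonist-evoked peak-minus-minimum fluorescence over baseline, integrated ratio, B score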
RGS4 block – RGS4 inhibitors, primary screen, cell-based, HEK293 M3R inducible RGS4, calcium flux | AID 463165, 2010 | B-score at 10 µM | 0.45% of 310,000 active | Fluo-4 calcium flux; hits give high values; triggered by carbachol at its EC20 | Regulator of G-protein signaling 4 (Homo sapiens), P49798;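 active means B-score, a plate-corrected calcium signal, over three deviations above library mean, with baseline fluorescence within five deviations of library mean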;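 further: RGS4 expression induced by doxycycline in cells with stable M3 receptor; B-score is computed from the integrated fluorescence ratio over baseline after carbachol; higher B-score means a larger calcium signal and so more RGS4 inhibition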
Target sequence (P49798 whole entry, looked up): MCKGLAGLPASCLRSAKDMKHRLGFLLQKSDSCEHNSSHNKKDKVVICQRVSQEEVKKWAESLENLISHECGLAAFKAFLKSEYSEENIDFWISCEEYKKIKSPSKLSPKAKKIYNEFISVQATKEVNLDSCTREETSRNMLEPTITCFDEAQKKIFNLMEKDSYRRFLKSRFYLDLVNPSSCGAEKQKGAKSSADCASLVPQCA
MrgX1 allo act – positive allosteric modulators of MrgX1, primary screen, HEK293 cells, Fluo-4 calcium flux | Mas-related G-protein coupled receptor member X1 (Homo sapiens), Q96LB2 | FDSS; hits give high values | B-score at 10 µM | 0.63% of 310,000 active;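 active means plate-corrected calcium response at least 3 library SD above typical, normal starting fluorescence, not activating the receptor alone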;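 further: compound read alongside a low EC10 to EC30 dose of BAM8-22 agonist; peak minus trough fluorescence over baseline measured at the second addition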
MrgX1 antag – antagonists of human MrgX1 receptor, primary screen, HEK293 cells, Fluo-4 calcium flux; BAM8-22 antagonism; hits give low values; B-score at 10 µM; 1.3% of 310,000 active; AID 588676, 2011;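 active means calcium-response B-score plate-corrected more than 3 library SD below zero, starting fluorescence within 5 deviations, no agonist response on first addition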;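 further: peak minus trough fluorescence over baseline after final BAM8-22 challenge near maximal dose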
RGS4 block valid – enhanced carbachol calcium response, M3R/RGS4 cells, RGS4 inhibitor project, cell-based, validation screen, HEK293 M3R/RGS4, calcium flux. shares compounds with RGS4 block. carbachol calcium Fluo-4 fluorescence; carbachol added at its EC20; 0 = buffer wells, 100 = carbachol control. calcium response, % at 10 µM. 65% of 1,700 active. AID 492999, 2010;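 active means duplicate-averaged calcium response above the buffer-only control mean plus 5 SD of those controls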;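 further: integrated fluorescence ratio F max minus min over baseline F0; higher response in RGS4-induced cells means RGS4 inhibition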
M3R Ca ctr – carbachol calcium response in non-induced M3R cells, confirmation, counter-screen for RGS4 inhibitor project, cell-based, HEK293 M3R; carbachol calcium Fluo-4; submaximal (EC20) carbachol stimulus; buffer wells 0%, carbachol control wells 100%; AID 493000, 2010; 20% of 1,900 active; shares compounds with RGS4 block; activity (percent), % at 10 µM; call rule not given here;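 further: RGS4 induction absent so cells express M3R without RGS4; higher means more calcium signal and flags a non-specific hit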
M3R basal Ca ctr – second counter-screen for RGS4 inhibitors: non-induced cells without carbachol; 22% of 1,900 active; shares compounds with RGS4 block; HEK293 M3R/RGS4 non-induced, Fluo-4 calcium, no carbachol; normalised: buffer wells 0%, carbachol wells 100%; calcium response (agonist-mode artifact), % at 10 µM; AID 493001;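 active means duplicate-averaged calcium rise in uninduced cells above buffer wells' mean plus 5 SD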
* marks the source's active call; other numbers are inactive results; i = inactive; / = not tested or not shown.

SMILES | MrgX1 agonist | RGS4 act | RGS4 block | MrgX1 allo act | MrgX1 antag | RGS4 block valid | M3R Ca ctr | M3R basal Ca ctr
CCOc1cccc(-c2c(C(=O)N/N=C/c3ccncc3)nnn2-c2nonc2N)c1 | i | i | i | i | i | i | i | i
CC1(CCc2ccccc2)NC(=O)N(CC(=O)N2CC(=O)Nc3ccccc32)C1=O (stereo not given) | i | i | i | i | i | / | / | /
CN(C(=O)COC(=O)CNC(=O)c1ccccc1F)C1CCCCC1 | i | i | i | i | i | / | / | /
CC1(C)CC(=O)C(C2C3=C(CC(C)(C)CC3=O)Oc3ccccc32)C(=O)C1 (stereo not given) | i | i | i | i | i | / | / | /
Cc1nnc(Cn2cnc3c2c(=O)n(C)c(=O)n3C)o1 | i | i | i | i | i | / | / | /
CCOc1ccc(C(=O)CCN2CCCCCC2)cc1 | i | i | 11* | i | i | i | i | 20%*
O=C(NCC1OCCCN1S(=O)(=O)c1ccc(F)cc1)C(=O)NC1CCCC1 (stereo not given) | i | i | i | i | i | i | i | i
COC(=O)[C@H](Cc1ccccc1)NC(=O)NCc1ccc(C)cc1 | i | i | i | i | i | / | / | /
COc1ccc(NCc2nnc(SCc3ccc(Cl)cc3)n2-c2ccccc2)cc1 | i | i | 8* | i | i | 62%* | 40%* | 38%*
Cc1c(/C=N/NC(=O)CNc2ccccc2)c2ccccn2c1C(=O)c1ccc(Cl)cc1 | i | i | 15* | i | i | 20%* | i | 68%*
Nc1ccc(-c2cc(-c3cccc(N)c3)nc(-c3ccccc3)n2)cc1 | i | i | i | i | i | i | i | i
CCN1C(=O)/C(=C\c2ccncc2)SC1=Nc1ccc(C)c(C)c1 | i | i | 8.2* | i | i | 30%* | i | i
CC1=NNC(=O)C1C(c1ccc(Cl)cc1)C(C#N)C#N (stereo not given) | i | i | i | i | i | / | / | /
CCN(CC(=O)Nc1cccc(C#N)c1)CC(=O)Nc1cccc(OC)c1 | i | i | i | i | i | / | / | /
CC1CCCC(C)N1S(=O)(=O)c1ccc(Cl)cc1 (stereo not given) | i | i | i | i | i | / | / | /
COc1ccc(C2=Nn3c(nnc3-c3ccccc3)SC2)cc1OC | i | i | i | i | i | / | i | i
Cn1c(SCC(N)=O)nnc1-c1ccc(S(=O)(=O)N2CCCC2)cc1 | i | i | i | i | i | / | / | /
COc1ccc(N2C(=O)CC(N3CCN(S(=O)(=O)c4c(F)cccc4F)CC3)C2=O)cc1OC (stereo not given) | i | i | 6.8* | i | i | 9.0%* | i | i
CC(=O)c1ccc(S(=O)(=O)N2CCC(NC(=O)c3ccccc3)CC2)cc1 | i | i | i | i | i | / | / | /
O=C(Nc1ccc(Br)cc1)c1cccc(S(=O)(=O)Nc2cnc3ccccc3c2)c1 | i | i | 5.9* | i | i | 16%* | i | i
O=C(NCCc1ccccc1)C(c1cccs1)N(C(=O)c1csnn1)C1CC1 (stereo not given) | i | i | i | i | i | / | / | /

High-throughput results as filed in PubChem.
